For series [1], the system named is MCF-10 A. Briefly: MTT assay on non-cancerous control cells. The class given is cell-based. The settings on record: Homo sapiens, 48 h, read-out: IC50 MCF-10 A. The essentials:
(§1)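 Non-tumour control cells were used: BJ fibroblasts in DMEM with 5% FBS, and MCF-10A in DMEM/F12 with 5% horse serum, insulin, EGF and hydrocortisone. Cells (1 x 10³ per well) adhered 24 h, then were treated 48 h with 0–140 µM compound in DMSO (0.1% vehicle control). MTT (2.5 mg/mL) was applied 1 h at 37 °C. Formazan was dissolved in DMSO, read at 540 nm and normalised to vehicle.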

Series [2] relates to glioblastoma stem cells (Gli4). Nature of the series: Neurospheres formation assay. The class given is cell-based, human. The settings on record: proliferation medium, 0, 1 and 10 µM, 4 days. In a few lines:
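Dissociated Gli4 cells (4000 per well) were plated in proliferation medium in round-bottom ultra-low-attachment wells pre-coated with poly-HEMA; a flat-bottom format was also run. Compound in DMSO was added to final 0, 1 and 10 µM. After 4 days, spheres were dissociated, and cells were mixed 1:1 with trypan blue and counted in a Neubauer chamber.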

Series [3] deals with Gli4 cells. Nature of the series: 3D antiproliferative assay on non-aligned nanofibers. The class given is cell-based, human. The settings on record: proliferation and differentiation mediums, 0.1, 1 and 10 µM, 4 days.
For series [4], the system named is LN-18. Briefly: Antiproliferative MTT assay, 2D cell culture. The class given is cell-based. The settings on record: Homo sapiens, LN-18, 48 h, read-out: IC50 LN-18. In a few lines: (§2)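 LN-18 and U373 cells were grown in phenol-red-free DMEM with 5% FBS and amino acids at 37 °C, 5% CO2. Cells (1 x 10³ per well) adhered 24 h, then were exposed 48 h to 0–140 µM compound, with 0.1% DMSO as vehicle. MTT (2.5 mg/mL in phenol-red-free medium) was applied 1 h at 37 °C. Plates were read at 540 nm after DMSO solubilisation and normalised to vehicle. Statistics: one-way ANOVA with Tukey.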
In general terms: Tetrazolium dyes change colour on reduction, which living cells bring about.

Series [5] is described as follows: Forced stability test. The class given is physicochemical. The settings on record: for Percentage degradation, Thermal: 50 °C; for Percentage degradation, Thermal / Percentage degradation, Acid / Percentage degradation, Basic / Percentage degradation, Luminous: 24 h; for Percentage degradation, Oxidative: H2O2 3%, 1 h; for Percentage degradation, Acid: HCl 0.1 N; for Percentage degradation, Basic: NaOH 0.1 N; for Percentage degradation, Luminous: Sunlight. The essentials: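 Compound stock (1 mL) was placed in a 5 mL volumetric flask for each stress. Acid and base arms used 1 mL of 0.1 N HCl or 0.1 N NaOH for 24 h, then were neutralised with the opposite reagent. Oxidative stress used 3.0% H2O2. For heat (50 °C oven, 24 h) and sunlight exposure (24 h), stock was diluted to volume in mobile phase in capped vials. Degradation was assessed chromatographically.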

In series [6] the test system is Gli4 cells. Briefly: MTT assay, Gli4 in differentiation medium, flat bottom plate. The class given is cell-based, human. As to conditions: flat bottom, 0, 1 and 10 µM, compared to G-15. In a few lines:
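Gli4 cells (4000 per well) were seeded in differentiation medium in flat-bottom wells treated with laminin/lysine. Compound was tested at 0, 1 and 10 µM. Viability was quantified by MTT 5 days after incubation and expressed as % viability. N=5.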

The subject of series [7] is U373. Briefly: Antiproliferative MTT assay, 2D cell culture. The class given is cell-based. As to conditions: Homo sapiens, U373 MG, 48 h, read-out: IC50 U373. In a few lines:
as §2

Series [8] concerns BJ. Briefly: MTT assay on non-cancerous control cells. As to conditions: Homo sapiens, 48 h, read-out: IC50 BJ. The class given is cell-based. In a few lines:
as §1

Series [9] deals with Gli4 cells. Briefly: 3D anti-migratory assay on aligned nanofibers. The class given is cell-based, human. As to conditions: 10 µM, non-cytotoxic concentration.
Series [10] in a line: Dissolution in culture medium during antiproliferative assay. The class given is physicochemical. As to conditions: 20 µM.
Series [11] concerns GBM cell lines LN18 and U373. Nature of the series: Antiproliferative evaluation in 2D cell culture, summary over both GBM lines. The class given is cell-based, human. As to conditions: data not shown; crystals at 20 µM. In a few lines: as §2

For orientation: IC50 means the concentration needed to halve the response being measured. `O=C(NS(=O)(=O)c1ccc(Cl)cc1)c1ccc2c(c1)[C@@H]1C=CC[C@@H]1[C@H](c1cc3c(cc1Br)OCO3)N2` [L-37, (3aS,4R,9bR)-4-(6-bromobenzo[d][1,3]dioxol-5-yl)-N-((4-chlorophenyl)sulfonyl)-3a,4,5,9b-tetrahydro-3 H-cyclopenta[c] quinoline-8-carboxamide]: in series [1], the half-maximal inhibitory concentration (IC50) came to 23.9 µM. Also, in [2], the Neurospheres formation result is on record as “inhibit neurospheres formation”. Moreover, the “Cell proliferation of Gli4 on non-aligned nanofibers” value in series [3] was “trend to decrease cell proliferation”. Besides, the IC50 in [4] came out at 40.7 µM. Moreover, in [5], the “Percentage degradation, Thermal” value is 0.75%; the “Percentage degradation, Oxidative” value turned out to be 0.5%; the “Percentage degradation, Acid” value is on record as 0.65%; the “Percentage degradation, Basic” value is 13.6%. Besides, in [5], the “Percentage degradation, Luminous” value is 3.5%. Further, in series [6], the “Cell viability of the NS” value is “slightly decreased cell viability”. Also, the IC50 in series [7] was 39.8 µM. The IC50 in series [8] came out at 110 µM.
Regarding `Cc1ccc(S(=O)(=O)NC(=O)c2ccc3c(c2)[C@@H]2C=CC[C@@H]2[C@H](c2cc4c(cc2Br)OCO4)N3)cc1` [L-06, (3aS,4R,9bR)-4-(6-bromobenzo[d][1,3]dioxol-5-yl)-N-tosyl-3a,4,5,9b-tetrahydro-3 H-cyclopenta[c] quinoline-8-carboxamide], the “Reduction of migration of Gli4 cells on aligned NFS” value in series [9] was about 50%. In [1], the IC50 was determined as 33.8 µM. For the same compound, in series [2], the Neurospheres formation entry is given as “inhibit neurospheres formation”. Besides, in series [3], the “Cell proliferation of Gli4 on non-aligned nanofibers” value is reported as “non-antiproliferative activity”. For the same compound, in [4], the IC50 came out at 67.7 µM. In series [5], the “Percentage degradation, Thermal” value is 1.36%; the “Percentage degradation, Oxidative” value was found to be 2.95%; the “Percentage degradation, Acid” value stood at 7.2%; the “Percentage degradation, Basic” value is 9.8%. Further, the “Percentage degradation, Luminous” value in [5] was determined as 0.15%. In addition, the “Cell viability of the NS” value in [6] was “slightly decreased cell viability”. The IC50 in series [7] was found to be 67.7 µM. In addition, the 50% inhibitory concentration (IC50) in series [8] amounted to 102 µM.
With `Brc1cc2c(cc1[C@@H]1Nc3ccccc3[C@@H]3C=CC[C@@H]31)OCO2` [G15, reference compound], the Neurospheres formation result in series [2] is “inhibit neurospheres formation”. Also, the “Ability to dissolve into medium culture” value in series [10] is listed as “formed crystals”. Further, the “IC50 in the cells assayed” value in series [11] was “not able to reach IC50 values”.
As to `Cc1cc2c(C(C)C)c(O)c(O)c(C=O)c2c(O)c1-c1c(C)cc2c(C(C)C)c(O)c(O)c(C=O)c2c1O` [Gossypol, reference compound], the IC50 in [4] worked out at 25.3 µM; in series [7] it was 33.8 µM.
